Laboratory results: ChEMBL document CHEMBL3227938, “Quantitative structure-activity relationships for biguanides, carbamimidates, and bisbiguanides as inhibitors of Streptococcus mutans No. 6715” (J Med Chem, 1979)

Legend:
[1] = Octanol-phosphate buffer partition coefficient, log P of the compound at pH 11.5; format: physicochemical
Outline: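 Compound partitioned between 0.05 M phosphate buffer (pH 11.5) and octanol, each pre-saturated with the other. Gentle shaking for 90 min at 25 ± 5 °C. Phase ratio and sample amount set so the buffer-layer absorbance fell between 0.2 and 0.9 (1-cm cell, buffer blank). Free-base P was corrected for degree of ionization using pKa.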

[2] = system: Streptococcus mutans; test: Antimicrobial activity against Streptococcus mutans 6715 after 48 hrs by spectrophotometry; format: functional
Outline: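 Trypticase soy broth with sucrose and the salt of the test agent dosed from ethanol, inoculated with a 24-h S. mutans 6715 culture. Incubated anaerobically at 37 °C. Growth measured spectrophotometrically at 48 h. Each dilution tested in sets of five tubes.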

[3] = system: Streptococcus mutans; test: Antimicrobial activity against Streptococcus mutans 6715 after 24 hrs by spectrophotometry; format: functional
Outline: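 Inoculated with a 24-h S. mutans 6715 culture and incubated anaerobically at 37 °C. Growth read spectrophotometrically. Dilution series run in sets of five tubes. MIC is the lowest drug level with readings above 60% T at 24 h. Repeat determinations agreed.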

[4] = Dissociation constant, pKa of the compound in 3:1 water:ethanol at 1 x 10 '-3 M; format: physicochemical
Outline: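 pKa measured in duplicate by potentiometric titration in 3:1 water–ethanol at 10⁻³. pH recorded after each titrant addition, and pKa calculated by the Albert–Serjeant method.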

SMILES | logD [1] | log(1/MIC) [2] | log(1/MIC) [3] | pKa at 1000 µM [4]
CCNC(=N)NC(=N)Nc1ccc(Cl)cc1 | 2.14 | 3 | 3.04 | 10.8
CCCCNC(=N)NC(=N)Nc1ccc(Cl)cc1 | 3.13 | 4 | 4 | 10.8
CCCCC(CC)CNC(=N)NC(=N)Nc1ccc(Cl)cc1 (stereo not drawn) | 4.93 | 5.4 | 5.4 | –
CCCCCCCCCCNC(=N)NC(=N)Nc1ccc(Cl)cc1 | 6.13 | 5 | 5.1 | –
CCCCCCCCCCCCNC(=N)NC(=N)Nc1ccc(Cl)cc1 | 7.13 | 4.7 | 5 | –
CCCCCCCCNC(=N)NC(=N)Nc1ccc(C)cc1 | 4.93 | 5.3 | 5.4 | –
CCCCCCCCNC(=N)NC(=N)Nc1cccc(C(F)(F)F)c1 | 5.31 | 5.3 | 5.3 | –
CC(C)OC(=N)NC(=N)Nc1ccc(Cl)cc1 | 2.64 | 3.3 | 3.3 | 9.35
CCCCCCCCOC(=N)NC(=N)Nc1ccc(Cl)cc1 | 5.32 | 5.3 | 5.52 | –
N=C(NCCCCCCNC(=N)NC(=N)Nc1cccc(C(F)(F)F)c1)NC(=N)Nc1cccc(C(F)(F)F)c1 | 5.12 | 5.22 | 5.52 | –
CCCCCSc1ccc(NC(=N)NC(=N)NCCCCCCNC(=N)NC(=N)Nc2ccc(SCCCCC)cc2)cc1 | 8.58 | 5.3 | 5.52 | –
CCCS(=O)(=O)c1ccc(NC(=N)NC(=N)NCCCCCCNC(=N)NC(=N)Nc2ccc(S(=O)(=O)CCC)cc2)cc1 | 2.1 | 3.7 | 3.7 | –
CCCCCS(=O)(=O)c1ccc(NC(=N)NC(=N)NCCCCCCNC(=N)NC(=N)Nc2ccc(S(=O)(=O)CCCCC)cc2)cc1 | 4.1 | 5.4 | 5.52 | –
CCCCCCS(=O)(=O)c1ccc(NC(=N)NC(=N)NCCCCCCNC(=N)NC(=N)Nc2ccc(S(=O)(=O)CCCCCC)cc2)cc1 | 5.1 | 5.4 | 5.4 | –
CCCCC(CC)CNC(=N)NC(=N)NCCCCCCNC(=N)NC(=N)NCC(CC)CCCC (stereo not drawn) [ALEXIDINE] | 7.04 | 5.1 | 5.15 | –
N=C(NCCCCCCNC(=N)NC(=N)Nc1ccc(Cl)cc1)NC(=N)Nc1ccc(Cl)cc1 [CHLORHEXIDINE] | 4.78 | 5.22 | 5.3 | 10.8

Continued, values first:

logD [1] | log(1/MIC) [2] | log(1/MIC) [3] | pKa at 1000 µM [4] | SMILES
3.13 | 5 | 5 | – | CCCCCC/N=C(N)/N=C(\N)Nc1ccc(Cl)cc1
1.58 | 3 | 3 | 10.6 | CNC(=N)NC(=N)Nc1ccc(Cl)cc1
2.63 | 3 | 3.04 | 10.8 | CCCNC(=N)NC(=N)Nc1ccc(Cl)cc1
5.13 | 5.22 | 5.22 | – | CCCCCCCCNC(=N)NC(=N)Nc1ccc(Cl)cc1
4.73 | 5.22 | 5.22 | – | CCCCC(CC)CNC(=N)NC(=N)Nc1ccc(C)cc1 (stereo not drawn)
4.43 | 5.04 | 5.22 | – | CCCCCCCCNC(=N)NC(=N)Nc1ccccc1
5.43 | 5.15 | 5.3 | – | CCCCCCCCCCNC(=N)NC(=N)Nc1ccccc1
4.31 | 4.96 | 5 | – | CCCCCCNC(=N)NC(=N)Nc1cccc(C(F)(F)F)c1
4.41 | 5 | 5.22 | – | CCCCCCCCNC(=N)NC(=N)Nc1ccc(OC)cc1
2.32 | 3.7 | 3.7 | 9.36 | CCOC(=N)NC(=N)Nc1ccc(Cl)cc1
3.32 | 4 | 4.15 | – | CCCCOC(=N)NC(=N)Nc1ccc(Cl)cc1
4.32 | 5 | 5.1 | – | CCCCCCOC(=N)NC(=N)Nc1ccc(Cl)cc1
6.32 | 5.05 | 5.05 | – | CCCCCCCCCCOC(=N)NC(=N)Nc1ccc(Cl)cc1
4.46 | 5.4 | 5.4 | – | N=C(NCCCCCCNC(=N)NC(=N)NC1CCCCC1)NC(=N)NC1CCCCC1
6.04 | 5 | 5 | – | N=C(NCCCCCCNC(=N)NC(=N)NC12CC3CC(CC(C3)C1)C2)NC(=N)NC12CC3CC(CC(C3)C1)C2
4.58 | 5.4 | 5.4 | – | CSc1ccc(NC(=N)NC(=N)NCCCCCCNC(=N)NC(=N)Nc2ccc(SC)cc2)cc1
5.58 | 5.7 | 5.7 | – | CCSc1ccc(NC(=N)NC(=N)NCCCCCCNC(=N)NC(=N)Nc2ccc(SCC)cc2)cc1
7.58 | 5.52 | 5.7 | – | CCCCSc1ccc(NC(=N)NC(=N)NCCCCCCNC(=N)NC(=N)Nc2ccc(SCCCC)cc2)cc1
3.1 | 4.52 | 4.7 | – | CCCCS(=O)(=O)c1ccc(NC(=N)NC(=N)NCCCCCCNC(=N)NC(=N)Nc2ccc(S(=O)(=O)CCCC)cc2)cc1
6.58 | 5.22 | 5.3 | – | CCCSc1ccc(NC(=N)NC(=N)NCCCCCCNC(=N)NC(=N)Nc2ccc(SCCC)cc2)cc1
2.43 | 3 | 3.04 | – | CC(C)NC(=N)NC(=N)Nc1ccc(Cl)cc1 [PROGUANIL]
